Measurements from ChEMBL document CHEMBL1151934, “Exploration and optimization of substituted triazolothiadiazines and triazolopyridazines as PDE4 inhibitors” (Bioorg Med Chem Lett, 2009).
Each block holds one compound with its values, some of them ahead of it. Calls of active or inactive are those of the source. No cut-off for these calls is given here.

What was measured:
[1] = target: 3',5'-cyclic-AMP phosphodiesterase 4A (Homo sapiens, UniProt P27815); assay: Inhibition of human PDE4A by IMAP fluorescence polarization technology
[2] = target: cGMP-dependent 3',5'-cyclic phosphodiesterase (Homo sapiens) (UniProt O00408); assay: Inhibition of PDE2A at 10 uM
[3] = Intrinsic clearance in rat microsomes; format: ADME, Microsome
[4] = Inhibition of PDE4 expressed in HEK293 cells coexpressing G-protein coupled receptor and cyclic nucleotide gated ion channel by fluorescence assay; format: cell-based
Outline: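 PDE4-expressing reporter cells plated at 1000 cells/well in DMEM with penicillin/streptomycin and 2%, 5%, 10% or 20% fetal calf serum, 12 hr at 37 °C, 5% CO₂. Membrane potential dye 1 hr at room temperature, then compound pin-transferred from DMSO serial dilutions (final DMSO under 0.5%). Tested in duplicate.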

[5] = target: T1, 3',5'-cyclic-AMP phosphodiesterase 7B (Homo sapiens, UniProt Q9NP56); assay: Inhibition of PDE7B at 10 uM
[6] = target: cGMP-specific 3',5'-cyclic phosphodiesterase (Homo sapiens) (UniProt O76074); assay: Inhibition of PDE5A1 at 10 uM
[7] = target: Beta-2 adrenergic receptor (Homo sapiens) (UniProt P07550); assay: Inhibition of beta2 adrenergic receptor expressed in HEK293 cells co-transfected with PKA fragments Reg-F[1] and cat-F[2]-fused renilla luciferase assessed as effect on receptor regulated increase in cAMP accumulation at 10 uM after 30 mins by protein-fragment complementation assay; format: functional, cell-based
Outline: (§1)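 Stable β2AR-HEK293 cells grown in DMEM with 10% fetal bovine serum and transiently transfected with the Rluc PCA PKA reporter. Compounds added 48 h after transfection. Medium exchanged for PBS and bioluminescence read on a luminometer immediately after treatment.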

[8] = target: T2, High affinity 3',5'-cyclic-AMP phosphodiesterase 7A (Homo sapiens, UniProt Q13946); assay: Inhibition of PDE7A at 10 uM
[9] = target: Beta-2 adrenergic receptor (Homo sapiens) (UniProt P07550); assay: Inhibition of beta2 adrenergic receptor expressed in HEK293 cells co-transfected with PKA fragments Reg-F[1] and cat-F[2]-fused renilla luciferase assessed as effect on receptor regulated increase in cAMP accumulation at 100 uM after 30 mins by protein-fragment complementation assay; format: functional, cell-based; outline: as §1
[10] = target: T3, Dual specificity calcium/calmodulin-dependent 3',5'-cyclic nucleotide phosphodiesterase 1C (Homo sapiens, UniProt Q14123); assay: Inhibition of PDE1C at 10 uM
[11] = target: T4, cGMP-inhibited 3',5'-cyclic phosphodiesterase 3A (Homo sapiens, UniProt Q14432); assay: Inhibition of PDE3A at 10 uM
[12] = target: Dual specificity calcium/calmodulin-dependent 3',5'-cyclic nucleotide phosphodiesterase 1A (Homo sapiens) (UniProt P54750); assay: Inhibition of PDE1A at 10 uM
[13] = Metabolic stability in rat assessed as half life; format: ADME, organism-based; conditions: in vivo
[14] = target: T5, Dual specificity calcium/calmodulin-dependent 3',5'-cyclic nucleotide phosphodiesterase 1B (Homo sapiens, UniProt Q01064); assay: Inhibition of PDE1B at 10 uM
[15] = Inhibition of PDE4A1A
[16] = target: Beta-2 adrenergic receptor (Homo sapiens) (UniProt P07550); assay: Inhibition of beta2 adrenergic receptor expressed in HEK293 cells co-transfected with PKA fragments Reg-F[1] and cat-F[2]-fused renilla luciferase assessed as dissociation of PKA fragments after 2 mins by real time kinetic study relative to inverse agonist ICI-118551; format: functional, cell-based
Outline: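 Stable β2AR-HEK293 cells grown in DMEM with 10% fetal bovine serum and transiently transfected with plasmids carrying the Rluc PCA PKA reporter (FuGENE-6). Cells were treated with compounds 48 h after transfection. Immediately after treatment, the medium was exchanged for PBS and bioluminescence was read on a luminometer.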

[17] = target: cAMP and cAMP-inhibited cGMP 3',5'-cyclic phosphodiesterase 10A (Homo sapiens, UniProt Q9Y233); assay: Inhibition of PDE10A1
[18] = target: Beta-2 adrenergic receptor (Homo sapiens) (UniProt P07550); assay: (§2) Inhibition of beta2 adrenergic receptor expressed in HEK293 cells co-transfected with PKA fragments Reg-F[1] and cat-F[2]-fused renilla luciferase assessed as effect on receptor regulated PKA activation at 100 uM after 30 mins by protein-fragment complementation assay; format: cell-based; outline: as §1
[19] = target: T5, Dual specificity calcium/calmodulin-dependent 3',5'-cyclic nucleotide phosphodiesterase 1B
[20] = target: Beta-2 adrenergic receptor (Homo sapiens) (UniProt P07550); assay: as §2, with “assay in presence of inverse agonist ICI-118551” for “assay”; format: functional, cell-based; outline: as §1
[21] = target: T2, High affinity 3',5'-cyclic-AMP phosphodiesterase 7A; assay: Inhibition of PDE7A
[22] = target: T1, 3',5'-cyclic-AMP phosphodiesterase 7B; assay: Inhibition of PDE7B
[23] = target: T3, Dual specificity calcium/calmodulin-dependent 3',5'-cyclic nucleotide phosphodiesterase 1C; assay: Inhibition of PDE1C
[24] = target: T4, cGMP-inhibited 3',5'-cyclic phosphodiesterase 3A
[25] = target: cGMP-inhibited 3',5'-cyclic phosphodiesterase 3B (Homo sapiens, UniProt Q13370)

T1 sequence (Q9NP56 whole entry): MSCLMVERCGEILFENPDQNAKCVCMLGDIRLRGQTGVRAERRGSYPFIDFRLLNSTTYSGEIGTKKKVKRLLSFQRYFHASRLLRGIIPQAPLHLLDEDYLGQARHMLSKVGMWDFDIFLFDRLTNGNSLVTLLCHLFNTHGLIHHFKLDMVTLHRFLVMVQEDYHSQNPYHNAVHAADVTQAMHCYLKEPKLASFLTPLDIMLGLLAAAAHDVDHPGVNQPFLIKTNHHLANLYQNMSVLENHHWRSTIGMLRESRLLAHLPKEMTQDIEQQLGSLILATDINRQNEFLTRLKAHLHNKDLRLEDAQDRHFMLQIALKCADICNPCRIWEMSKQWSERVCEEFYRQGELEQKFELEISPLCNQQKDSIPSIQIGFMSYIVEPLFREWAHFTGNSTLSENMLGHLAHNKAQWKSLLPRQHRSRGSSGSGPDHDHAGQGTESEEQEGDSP
T5 sequence (Q01064 whole entry): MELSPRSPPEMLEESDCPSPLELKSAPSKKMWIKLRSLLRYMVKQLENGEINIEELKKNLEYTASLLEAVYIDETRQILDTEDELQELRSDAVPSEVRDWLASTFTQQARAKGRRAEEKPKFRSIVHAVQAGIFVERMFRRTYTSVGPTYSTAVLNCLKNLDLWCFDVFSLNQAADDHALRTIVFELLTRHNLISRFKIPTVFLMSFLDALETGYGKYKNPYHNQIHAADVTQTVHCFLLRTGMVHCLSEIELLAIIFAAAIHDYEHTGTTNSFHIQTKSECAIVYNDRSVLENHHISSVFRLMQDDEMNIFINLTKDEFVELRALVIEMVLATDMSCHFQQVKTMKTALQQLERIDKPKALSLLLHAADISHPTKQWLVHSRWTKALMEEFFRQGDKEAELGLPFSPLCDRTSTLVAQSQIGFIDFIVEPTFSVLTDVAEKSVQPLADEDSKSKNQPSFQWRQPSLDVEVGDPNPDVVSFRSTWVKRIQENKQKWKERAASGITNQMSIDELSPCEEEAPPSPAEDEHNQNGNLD
T3 sequence (Q14123 whole entry): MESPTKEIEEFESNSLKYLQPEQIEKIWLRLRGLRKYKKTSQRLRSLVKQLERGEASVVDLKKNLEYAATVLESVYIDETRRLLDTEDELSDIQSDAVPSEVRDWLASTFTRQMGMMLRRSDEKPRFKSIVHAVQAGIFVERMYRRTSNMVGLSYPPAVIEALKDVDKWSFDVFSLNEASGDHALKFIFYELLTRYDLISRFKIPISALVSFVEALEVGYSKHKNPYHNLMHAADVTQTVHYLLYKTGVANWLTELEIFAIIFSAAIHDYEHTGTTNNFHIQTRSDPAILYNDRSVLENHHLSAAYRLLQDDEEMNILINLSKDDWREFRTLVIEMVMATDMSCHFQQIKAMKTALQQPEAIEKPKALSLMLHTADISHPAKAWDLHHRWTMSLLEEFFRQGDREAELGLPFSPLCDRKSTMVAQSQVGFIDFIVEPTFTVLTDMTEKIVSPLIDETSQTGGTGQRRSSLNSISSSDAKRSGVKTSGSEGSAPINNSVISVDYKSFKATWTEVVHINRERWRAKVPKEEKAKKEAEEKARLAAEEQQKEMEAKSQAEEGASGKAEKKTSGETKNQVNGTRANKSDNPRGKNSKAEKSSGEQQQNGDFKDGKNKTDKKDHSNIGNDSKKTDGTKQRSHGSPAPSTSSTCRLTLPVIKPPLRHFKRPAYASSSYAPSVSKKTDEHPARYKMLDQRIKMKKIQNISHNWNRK
Chain of Beta-2 adrenergic receptor (Homo sapiens) (P07550 whole entry, looked up, the tested form may be a part): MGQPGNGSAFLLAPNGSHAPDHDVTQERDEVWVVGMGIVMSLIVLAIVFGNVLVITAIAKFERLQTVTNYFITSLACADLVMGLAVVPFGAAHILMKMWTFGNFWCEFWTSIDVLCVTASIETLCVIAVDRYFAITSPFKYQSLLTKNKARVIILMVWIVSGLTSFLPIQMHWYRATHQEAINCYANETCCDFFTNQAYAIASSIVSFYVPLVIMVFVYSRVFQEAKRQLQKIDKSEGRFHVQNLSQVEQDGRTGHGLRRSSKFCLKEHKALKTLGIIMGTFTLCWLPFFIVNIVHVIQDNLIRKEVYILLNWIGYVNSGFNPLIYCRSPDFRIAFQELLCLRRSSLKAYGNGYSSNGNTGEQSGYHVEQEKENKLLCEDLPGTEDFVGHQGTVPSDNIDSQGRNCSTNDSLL
T2 sequence (Q13946 whole entry, the tested form may be a part): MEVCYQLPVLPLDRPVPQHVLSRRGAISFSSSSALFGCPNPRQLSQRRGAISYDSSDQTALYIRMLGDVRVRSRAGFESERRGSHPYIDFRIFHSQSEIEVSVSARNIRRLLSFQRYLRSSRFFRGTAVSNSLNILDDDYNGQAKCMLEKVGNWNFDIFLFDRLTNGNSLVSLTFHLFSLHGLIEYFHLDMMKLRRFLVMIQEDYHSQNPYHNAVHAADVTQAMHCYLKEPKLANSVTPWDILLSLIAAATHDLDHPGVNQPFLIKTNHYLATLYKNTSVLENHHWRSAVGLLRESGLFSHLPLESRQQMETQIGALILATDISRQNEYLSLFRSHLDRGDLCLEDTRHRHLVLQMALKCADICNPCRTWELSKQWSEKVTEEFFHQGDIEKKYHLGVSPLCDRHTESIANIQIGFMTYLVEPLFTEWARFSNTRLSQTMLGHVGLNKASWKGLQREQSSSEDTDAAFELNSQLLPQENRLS
T4 sequence (Q14432 whole entry): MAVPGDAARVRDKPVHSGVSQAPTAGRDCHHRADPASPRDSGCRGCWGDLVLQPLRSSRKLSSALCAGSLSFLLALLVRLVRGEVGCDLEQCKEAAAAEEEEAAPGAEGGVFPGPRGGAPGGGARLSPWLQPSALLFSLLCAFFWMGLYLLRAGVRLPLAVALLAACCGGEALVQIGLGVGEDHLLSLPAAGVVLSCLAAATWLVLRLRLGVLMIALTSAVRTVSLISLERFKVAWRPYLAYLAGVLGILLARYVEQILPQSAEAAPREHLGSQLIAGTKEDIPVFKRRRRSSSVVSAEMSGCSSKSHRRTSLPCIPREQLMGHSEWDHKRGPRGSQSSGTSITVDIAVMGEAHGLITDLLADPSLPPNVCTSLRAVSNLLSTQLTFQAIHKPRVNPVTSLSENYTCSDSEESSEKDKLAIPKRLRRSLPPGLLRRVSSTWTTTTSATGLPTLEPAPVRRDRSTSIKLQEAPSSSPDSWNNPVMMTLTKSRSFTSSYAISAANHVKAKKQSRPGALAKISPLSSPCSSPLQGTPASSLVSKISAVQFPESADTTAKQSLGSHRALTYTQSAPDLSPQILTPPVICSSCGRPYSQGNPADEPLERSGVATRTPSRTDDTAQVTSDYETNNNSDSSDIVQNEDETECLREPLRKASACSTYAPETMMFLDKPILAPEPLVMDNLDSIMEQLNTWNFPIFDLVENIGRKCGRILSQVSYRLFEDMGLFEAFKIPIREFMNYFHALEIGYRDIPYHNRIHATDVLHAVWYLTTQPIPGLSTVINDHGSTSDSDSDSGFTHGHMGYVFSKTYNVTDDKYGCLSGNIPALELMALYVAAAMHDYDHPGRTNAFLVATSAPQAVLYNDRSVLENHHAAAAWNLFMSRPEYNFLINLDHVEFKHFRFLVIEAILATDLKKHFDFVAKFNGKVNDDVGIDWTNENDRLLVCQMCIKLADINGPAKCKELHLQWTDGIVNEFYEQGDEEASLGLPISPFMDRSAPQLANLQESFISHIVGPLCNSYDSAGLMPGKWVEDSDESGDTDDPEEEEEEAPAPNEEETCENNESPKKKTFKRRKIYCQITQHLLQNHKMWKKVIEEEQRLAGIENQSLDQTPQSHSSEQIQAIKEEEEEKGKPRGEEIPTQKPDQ
Chain of 3',5'-cyclic-AMP phosphodiesterase 4A (P27815 whole entry): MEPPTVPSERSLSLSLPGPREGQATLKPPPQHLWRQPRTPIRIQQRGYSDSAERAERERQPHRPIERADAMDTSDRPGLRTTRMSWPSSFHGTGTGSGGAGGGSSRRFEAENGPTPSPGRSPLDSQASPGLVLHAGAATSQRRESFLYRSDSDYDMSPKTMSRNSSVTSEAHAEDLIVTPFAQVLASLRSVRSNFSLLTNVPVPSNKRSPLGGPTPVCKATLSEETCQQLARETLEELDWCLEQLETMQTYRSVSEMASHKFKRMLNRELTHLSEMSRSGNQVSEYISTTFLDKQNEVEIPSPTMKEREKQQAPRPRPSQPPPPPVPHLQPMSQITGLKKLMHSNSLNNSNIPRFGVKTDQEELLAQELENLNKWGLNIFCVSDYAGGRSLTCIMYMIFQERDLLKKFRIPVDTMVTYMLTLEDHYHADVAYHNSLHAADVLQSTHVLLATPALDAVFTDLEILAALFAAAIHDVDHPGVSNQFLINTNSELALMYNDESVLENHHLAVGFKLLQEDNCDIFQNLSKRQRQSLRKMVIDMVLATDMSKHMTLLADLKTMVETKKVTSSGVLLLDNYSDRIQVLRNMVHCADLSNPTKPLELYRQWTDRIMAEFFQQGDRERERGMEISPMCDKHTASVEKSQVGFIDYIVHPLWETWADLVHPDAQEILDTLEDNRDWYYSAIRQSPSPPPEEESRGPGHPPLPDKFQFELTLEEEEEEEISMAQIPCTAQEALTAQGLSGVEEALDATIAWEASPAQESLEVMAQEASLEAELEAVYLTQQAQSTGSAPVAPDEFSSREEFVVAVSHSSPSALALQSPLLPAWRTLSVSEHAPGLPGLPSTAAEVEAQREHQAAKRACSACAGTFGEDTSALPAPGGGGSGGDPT

SMILES: COc1ccc(C2=Nn3c(nnc3-c3ccccc3Cl)SC2)cc1O[C@@H]1CCOC1
IC50 [1]: 3.8 nM

SMILES: COc1ccc(OC)c(-c2nnc3ccc(-c4ccc(OC)c(O[C@@H]5CCOC5)c4)nn23)c1
inhibition [2]: 54%
microsomal CLint [3]: > 300 µL/min/mg
EC50 [4]: 34.2 nM
inhibition [5]: 35%
inhibition [6]: 51%
inhibition [7]: Active
inhibition [8]: 59%
inhibition [9]: Active
inhibition [10]: 74%
inhibition [11]: 54%
inhibition [12]: 32%
half-life [13]: 3 min
inhibition [14]: 56%
IC50 [15]: 0.6 nM

SMILES: COc1ccc(OC)c(-c2nnc3ccc(-c4ccc(OC)c(O[C@H]5CCOC5)c4)nn23)c1
microsomal CLint [3]: > 300 µL/min/mg
half-life [13]: 3 min

SMILES: COc1ccc(OC)c(-c2nnc3n2N=C(c2ccc(OC)c(O[C@@H]4CCOC4)c2)CS3)c1
inhibition [2]: 68%
microsomal CLint [3]: > 300 µL/min/mg
EC50 [4]: 2.3 nM
inhibition [5]: 43%
inhibition [6]: 58%
inhibition [7]: Active
inhibition [8]: 48%
inhibition [9]: Active
inhibition [10]: 49%
inhibition [11]: 56%
inhibition [12]: 36%
half-life [13]: 3 min
inhibition [14]: 52%
inhibition [16]: 25%

SMILES: COc1ccc(C2=Nn3c(nnc3-c3ccccc3Cl)SC2)cc1OCC1CC1
IC50 [1]: 21 nM

SMILES: COc1ccc(C2CNC(=O)C2)cc1OC1CCCC1 (stereo not given) [ROLIPRAM]
IC50 [17]: Not Active
inhibition [18]: Active
IC50 [19]: Not Active
inhibition [20]: inactive
IC50 [21]: Not Active
IC50 [22]: Not Active
IC50 [23]: Not Active

SMILES: COc1ccc(OC)c(-c2nnc3n2N=C(c2ccc(OC)c(OC4CCOC4)c2)CS3)c1 (racemic)
microsomal CLint [3]: > 300 µL/min/mg
half-life [13]: 3 min

SMILES: COc1ccc(OC)c(-c2nnc3n2N=C(c2ccc(OC)c(OC)c2)CS3)c1
IC50 ([17]; read-out: IC50): 823 nM
microsomal CLint [3]: > 300 µL/min/mg
EC50 [4]: 18.7 nM
half-life [13]: 3 min
IC50 [24]: 1700 nM
IC50 [25]: 720 nM

SMILES: COc1ccc(C2=Nn3c(nnc3-c3ccccc3F)SC2)cc1OC1CCOC1 (stereo not given)
IC50 [1]: 11 nM

SMILES: COc1ccc(OC)c(-c2nnc3n2N=C(c2ccc(OC)c(OC4CCCC4)c2)CS3)c1
microsomal CLint [3]: > 300 µL/min/mg
half-life [13]: 3 min

SMILES: COc1ccc(C2=Nn3c(nnc3-c3ccccc3OC)SC2)cc1OC1CCCC1
IC50 [1]: 32 nM

SMILES: COc1ccccc1-c1nnc2n1N=C(c1ccc(OC(F)F)c(OCC3CC3)c1)CS2
IC50 [1]: 35 nM

SMILES: Fc1ccccc1-c1nnc2n1N=C(c1ccc(OC(F)F)c(OCC3CC3)c1)CS2
IC50 [1]: 53 nM

SMILES: COc1ccc(OC)c(-c2nnc3n2N=C(c2ccc(OC)c(OCC4CC4)c2)CS3)c1
microsomal CLint [3]: > 300 µL/min/mg
half-life [13]: 3 min

Next, values leading:

IC50 [1]: 11 nM
SMILES: COc1ccc(C2=Nn3c(nnc3-c3ccccc3OC)SC2)cc1O[C@@H]1CCOC1

IC50 [1]: 33 nM
SMILES: COc1ccc(C2=Nn3c(nnc3-c3ccccc3F)SC2)cc1OC1CCCC1

microsomal CLint [3]: > 300 µL/min/mg
half-life [13]: 3 min
SMILES: COc1ccc(OC)c(-c2nnc3n2N=C(c2ccc(OC(F)F)c(OCC4CC4)c2)CS3)c1

IC50 [1]: 20 nM
SMILES: COc1ccc(C2=Nn3c(nnc3-c3ccccc3OC)SC2)cc1OC1CCOC1 (stereo not given)

IC50 [1]: 9.8 nM
SMILES: COc1ccc(C2=Nn3c(nnc3-c3ccccc3Cl)SC2)cc1OC1CCOC1 (stereo not given)

IC50 [1]: 8.6 nM
SMILES: COc1ccc(C2=Nn3c(nnc3-c3ccccc3F)SC2)cc1O[C@@H]1CCOC1

IC50 [1]: 37 nM
SMILES: FC(F)Oc1ccc(C2=Nn3c(nnc3-c3ccccc3Cl)SC2)cc1OCC1CC1

IC50 [1]: 26 nM
SMILES: COc1ccc(C2=Nn3c(nnc3-c3ccccc3Cl)SC2)cc1OC1CCCC1

IC50 [1]: 35 nM
SMILES: COc1ccc(C2=Nn3c(nnc3-c3ccccc3OC)SC2)cc1OCC1CC1
